Data set [1] concerns the target T1, D(1A) dopamine receptor (Homo sapiens, UniProt P21728). The data set can be described thus: Agonist activity at recombinant C-terminal RLuc8-fused human D1 receptor expressed in HEK29T cells co-expressing N-terminal Venus-tagged beta-arrestin2 assessed as increase in beta-arrestin2 recruitment at 10^-4M measured after 15 mins in presence of coelenterazine H by BRET assay. The class given is cell-based.

The target of data set [2] is T1, D(1A) dopamine receptor. Put plainly: Agonist activity at recombinant C-terminal RLuc8-fused human D1 receptor expressed in HEK29T cells co-expressing N-terminal Venus-tagged beta-arrestin2 assessed as increase in beta-arrestin2 recruitment at 10^-4M measured after 15 mins in presence of coelenterazine H by BRET assay relative to dopamine. The class given is cell-based.

The target of data set [3] is T1, D(1A) dopamine receptor. The data set can be described thus: Agonist activity at recombinant human D1 receptor expressed in HEK29T cells assessed as induction of stimulatory G-protein-mediated cAMP accumulation at 10'4M measured after 15 mins by Glosensor-based FLIPR assay. In kind it is functional, cell-based. The gist of the method: (§1)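 GloSensor-22F cAMP biosensor in HEK293T cells co-expressing human D1, seeded in DMEM + 1% dialyzed FBS; next day GloSensor reagent equilibrated ≥15 min at room temperature in HBSS/20 mM HEPES pH 7.4, then drug added in HBSS/HEPES/0.1% BSA/0.01% ascorbic acid. Luminescence read after 15 min; normalized to dopamine maximum (100%); sigmoidal fit; maximum tested 10⁻⁴ M; ≥3 experiments in triplicate.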

In data set [4] the target is T1, D(1A) dopamine receptor. Put plainly: Agonist activity at recombinant human D1 receptor expressed in HEK29T cells assessed as induction of stimulatory G-protein-mediated cAMP accumulation at 10'4M measured after 15 mins by Glosensor-based FLIPR assay relative to dopamine. In kind it is functional, cell-based. The gist of the method: as §1
Data set [5] concerns the target T1, D(1A) dopamine receptor. The data set can be described thus: Agonist activity at recombinant human D1 receptor expressed in HEK29T cells assessed as induction of stimulatory G-protein-mediated cAMP accumulation measured after 15 mins by Glosensor-based FLIPR assay. The class given is functional, cell-based. The gist of the method:
as §1

The target of data set [6] is T1, D(1A) dopamine receptor. Put plainly: Agonist activity at recombinant human D1 receptor expressed in HEK29T cells assessed as induction of stimulatory G-protein-mediated cAMP accumulation measured after 15 mins by Glosensor-based FLIPR assay relative to dopamine. In kind it is functional, cell-based. In a few lines: as §1
The target in data set [7] is T1, D(1A) dopamine receptor. The data set can be described thus: Agonist activity at recombinant C-terminal RLuc8-fused human D1 receptor expressed in HEK29T cells co-expressing N-terminal Venus-tagged beta-arrestin2 assessed as increase in beta-arrestin2 recruitment measured after 15 mins in presence of coelenterazine H by BRET assay. In kind it is cell-based. The conditions noted are these: read-out: EC50.

Data set [8] has as its target T1, D(1A) dopamine receptor. The data set can be described thus: Agonist activity at recombinant C-terminal RLuc8-fused human D1 receptor expressed in HEK29T cells co-expressing N-terminal Venus-tagged beta-arrestin2 assessed as increase in beta-arrestin2 recruitment measured after 15 mins in presence of coelenterazine H by BRET assay relative to dopamine. In kind it is cell-based.

The target in data set [9] is T1, D(1A) dopamine receptor. Put plainly: Bias factor, transduction co-efficient for agonist activity at recombinant human D1 receptor expressed in HEK29T cells assessed as induction of stimulatory G-protein-mediated cAMP accumulation to agonist activity at recombinant C-terminal RLuc8-fused human D1 receptor expressed in HEK29T cells co-expressing N-terminal Venus-tagged beta-arrestin2 assessed as increase in beta-arrestin2 recruitment. The class given is functional, cell-based. In a few lines: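 Dopamine as full-agonist reference; transduction coefficients log(τ/KA) for Gs-cAMP (GloSensor) and β-arrestin2 (BRET) computed relative to dopamine and averaged across experiments; bias factor derived by Kenakin method from the difference between Gs and β-arrestin2 coefficients.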

Data set [10] in a line: Cmax in Swiss albino mouse plasma at 50 mg/kg, ip measured up to 4 hrs by LC-MC/MS analysis. Set-up: dose 50 mg/kg, route intraperitoneal. In kind it is ADME, organism-based. The gist of the method: (§2)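 Male Swiss Albino mice (nine), 50 mg/kg i.p. in 5% NMP/5% Solutol HS-15/90% saline; plasma and brain taken from three mice per time point at 0.5, 1.5 and 4 h; brain homogenized 2:1 in ice-cold PBS pH 7.4; LC-MS/MS quantitation (LLOQ 1.01 ng/mL plasma, 3.03 ng/g brain); noncompartmental analysis.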

Data set [11] in a line: Cmax in Swiss albino mouse brain at 50 mg/kg, ip measured up to 4 hrs by LC-MC/MS analysis. In kind it is ADME, organism-based. Set-up: dose 50 mg/kg, route intraperitoneal. The gist of the method:
as §2

The nature of data set [12]: Toxicity in Swiss albino mouse at 50 mg/kg, ip measured up to 4 hrs. The class given is organism-based. As to conditions: in vivo.
The nature of data set [13]: Ratio of drug level in brain to plasma in Swiss albino mouse at 50 mg/kg, ip measured up to 4 hrs by LC-MC/MS analysis. In kind it is ADME, organism-based. The gist of the method: as §2

Active and inactive are the calls of the source. The calls are words filed in the database; no cut-off is given here.

T1 sequence (P21728 whole entry, the tested form may be a part): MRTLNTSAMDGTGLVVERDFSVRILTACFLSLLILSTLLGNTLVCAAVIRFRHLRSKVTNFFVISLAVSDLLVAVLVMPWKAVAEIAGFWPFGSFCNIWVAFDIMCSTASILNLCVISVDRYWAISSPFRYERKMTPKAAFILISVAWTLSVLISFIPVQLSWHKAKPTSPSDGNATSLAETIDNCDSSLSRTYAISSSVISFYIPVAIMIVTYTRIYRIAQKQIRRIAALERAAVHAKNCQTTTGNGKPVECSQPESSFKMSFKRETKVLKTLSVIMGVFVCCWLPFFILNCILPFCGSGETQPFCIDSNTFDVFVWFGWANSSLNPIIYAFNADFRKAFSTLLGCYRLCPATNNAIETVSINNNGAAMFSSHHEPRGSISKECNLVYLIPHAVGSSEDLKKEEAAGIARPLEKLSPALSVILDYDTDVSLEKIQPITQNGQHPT

Consider `Cc1cc(Oc2nccc3occc23)cc(C)c1-c1cccc2nccn12`, for which the outcome in data set [1] and in data set [3] was inactive. The Emax entry in [2] and in [4] was “inactive” each time.
Turning to `Cc1ncc2nccn2c1-c1ccc(Oc2nccc3occc23)cc1N`, the EC50 in data set [5] stood at 0.0013 µM; in data set [7], 0.21 µM. Also, the Emax was 104% in [6] and 81% in data set [8]. The fold change (FC) in [9] stood at 2.7.
For `Cc1cc(Oc2nccc3occc23)ccc1-c1c(C)nc2cnccn12`, in that order: 0.0058 µM, 2.6 µM, 63%, 89% and 4.1.
For `Cc1cc(Oc2nccc3ccsc23)ccc1-c1c(C)ncc2nccn12`, in that order: 0.00023 µM, 0.022 µM, 100%, 63% and 1.9.
Consider `Cc1cc(Oc2nccn3cccc23)ccc1-c1c(C)ncc2nccn12`, for which the values for the Emax in data set [6] and in data set [8] were 83% and 59%, respectively. Further, in data set [9], the fold change (FC) amounted to 15.
Take `Nc1cc(Oc2nccc3occc23)ccc1-c1cccc2nccn12`: the EC50 in data set [5] is 0.01 µM; in [7], 0.79 µM. The Emax stood at 91% in data set [6] and 54% in data set [8]. Also, in [9], the fold change (FC) was determined as 1.7. The maximum concentration (Cmax) in data set [10] and in data set [11] was 100 µM throughout. Also, in [12], the Activity entry is listed as “Non-Toxic”. Besides, the BPR in data set [13] lay within 1.2 to 1.6.
Consider `Oc1cc2c(cc1O)[C@H]1c3ccccc3CN[C@@H]1CC2` (racemic), for which, in [9], the fold change (FC) was 7.5.
For the molecule `FC(F)(F)c1cc(Oc2cc(N3CCCCC3)ccn2)ccc1-c1cccc2nccn12`, the EC50 in data set [7] is more than 10 µM. Further, the result in data set [3] was inactive. Besides, in [4], the Emax result was “inactive”.
On to `Cc1cc(Oc2nccc3occc23)ccc1-c1cccc2nccn12`, for which the values for the EC50 in data set [5] and in [7] were 0.0027 µM and 0.18 µM, respectively. Further, the Emax amounted to 95% in data set [6] and 63% in data set [8]. The fold change (FC) in data set [9] was found to be 1.3.
`FC(F)(F)c1cc(-c2cccc3nccn23)ccc1Oc1nccc2occc12`: the outcome in data set [1] and in data set [3] was inactive. Further, the Emax result in [2] and in [4] was “inactive” each time.
Take `Cc1ncc2nccn2c1-c1ccc(Oc2nccc3occc23)c(C(F)(F)F)c1`: the outcome in data set [1] and in data set [3] was inactive. Also, the Emax result in data set [2] and in [4] was “inactive” each time.
As to `Cc1cc(Oc2nccc3occc23)ccc1-c1cc(N)cnc1C`, the figures for the EC50 in [5] and in data set [7] were 0.013 µM and 1.1 µM, respectively. Also, the values for the Emax in data set [6] and in data set [8] were 67% and 64%, respectively. The fold change (FC) in [9] was determined as 1.2.

(Values after ChEMBL document CHEMBL4390674, “Defining Structure-Functional Selectivity Relationships (SFSR) for a Class of Non-Catechol Dopamine D1 Receptor Agonists” (J Med Chem, 2019).)
